EC50 and IC50 data for ten compounds are collected here from ChEMBL document CHEMBL1138697, “Development of a new class of potential antiatherosclerosis agents: NO-donor antioxidants” (Bioorg Med Chem Lett, 2004).

The species named for assay [1] is Rattus norvegicus. The experiment in a line: Vasodilating activity in rat aorta strip in presence of 1H-[1,2,4]oxadiazolo[4,3-a]quinoxalin-1-one (ODQ). Type of assay: functional, organism-based. The gist of the method: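 Rat aortic strips were precontracted with 1 μM L-phenylephrine. ODQ 1 μM was added to the bath at least 5 min before contraction, in a separate series of experiments, and relaxation was then measured.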

The species entered for assay [2] is Rattus norvegicus. In words: Tested for inhibition of ferrous salt/ascorbate induced lipidic peroxidation of membrane lipid of rat hepatocytes. Type of assay: functional. As to conditions: Hepatocyte. The method in brief: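 Rat liver microsomes (male Wistar, 200-250 g) were prepared by differential centrifugation and used at 2 mg prot/mL. Incubation was at 37°C, pH 7.4, Tris-HCl/KCl, with 100 μM ascorbate and compounds in DMSO (≤5%). TBARS were read at 543 nm against an MDA standard, using the 30-min plateau. IC50 came from % inhibition vs control by non-linear regression.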

The species named for assay [3] is Rattus norvegicus. In words: Vasodilating activity in rat aorta strip in absence of 1H-[1,2,4]oxadiazolo[4,3-a]quinoxalin-1-one (ODQ). Type of assay: functional, organism-based. The method in brief: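 Rat aortic strips were precontracted with 1 μM L-phenylephrine and relaxation was measured. The method follows an earlier published procedure with minor changes.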

Usually EC50 stands for the concentration needed to bring the measured effect to its halfway point. The IC50 is the concentration that gives 50% inhibition. With `CC(C)(C)c1cc(CCCOc2no[n+]([O-])c2S(=O)(=O)c2ccccc2)cc(C(C)(C)C)c1O`, the EC50 was found to be 4800 nM in the assay listed under Rattus norvegicus [1] and 110 nM in the assay filed under Rattus norvegicus [3]. The concentration for half-maximal inhibition (IC50) in the assay filed under Rattus norvegicus [2] amounted to 2000 nM.

As to `CC(C)(C)c1cc(CCCO[N+](=O)[O-])cc(C(C)(C)C)c1O`, the IC50 in the assay filed under Rattus norvegicus [2] worked out at 2000 nM. Also, the 50% effective concentration (EC50) in the assay listed under Rattus norvegicus [3] was determined as 40000 nM.

Turning to `Cc1c(C)c2c(c(C)c1O)CCC(C)(COCCCO[N+](=O)[O-])O2` (stereo unspecified), the IC50 in the assay listed under Rattus norvegicus [2] stood at 150 nM. The midpoint of the response in the assay listed under Rattus norvegicus [3], the EC50, lay at 1200 nM.

As for `O=[N+]([O-])OCCCc1ccc(O)cc1`, in the assay filed under Rattus norvegicus [2], the IC50 was 143000 nM. The compound also had an EC50 in the assay filed under Rattus norvegicus [3] of 1000 nM.

For the compound `O=S(=O)(c1ccccc1)c1c(OCCCc2ccc(O)cc2)no[n+]1[O-]`, the EC50 in the assay listed under Rattus norvegicus [1] came out at 360 nM; in the assay filed under Rattus norvegicus [3], 10 nM. In the assay filed under Rattus norvegicus [2], the IC50 was 47000 nM.

On to `Cc1c(C)c2c(c(C)c1O)CCC(C)(COc1no[n+]([O-])c1S(=O)(=O)c1ccccc1)O2` (stereo unspecified), for which the 50% effective concentration (EC50) in the assay listed under Rattus norvegicus [1] amounted to 670 nM; in the assay filed under Rattus norvegicus [3], 40 nM. Further, the IC50 in the assay listed under Rattus norvegicus [2] was 490 nM.

Turning to `CCOc1no[n+]([O-])c1S(=O)(=O)c1ccccc1`, the EC50 was determined as 1200 nM in the assay filed under Rattus norvegicus [1] and 10 nM in the assay filed under Rattus norvegicus [3]. In the assay filed under Rattus norvegicus [2], the IC50 came out at 110000 nM.

For `Cc1c(C)c2c(c(C)c1O)CCC(C)(C)O2` [APC-100], in the assay filed under Rattus norvegicus [2], the IC50 was 170 nM.

With `Cc1cc(C(C)(C)C)c(O)c(C(C)(C)C)c1` [BUTYLATED HYDROXYTOLUENE], the IC50 in the assay listed under Rattus norvegicus [2] worked out at 1700 nM.

On to `Cc1ccc(O)cc1` [p-CRESOL], for which the IC50 in the assay filed under Rattus norvegicus [2] is 290000 nM.
